RGS4 inh: human RGS4 inhibition; B-score at 10 µM; AID 463165; P49798; 310,000 tested, 0.45% active; HEK293 M3R/RGS4 inducible, Fluo-4 calcium flux; stronger effect = higher value; triggered by carbachol at its EC20;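 active means B-score, a plate-corrected calcium signal, over three deviations above library mean, with baseline fluorescence within five deviations of library mean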;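 further: RGS4 expression induced by doxycycline in cells with stable M3 receptor; B-score is computed from the integrated fluorescence ratio over baseline after carbachol; higher B-score means a larger calcium signal and so more RGS4 inhibition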
Target sequence (P49798 whole entry, looked up): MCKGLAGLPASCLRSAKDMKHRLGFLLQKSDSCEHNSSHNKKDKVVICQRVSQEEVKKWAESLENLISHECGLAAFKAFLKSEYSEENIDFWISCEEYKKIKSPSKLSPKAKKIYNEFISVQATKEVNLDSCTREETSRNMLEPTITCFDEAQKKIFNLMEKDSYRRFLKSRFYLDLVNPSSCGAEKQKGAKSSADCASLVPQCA
MrgX1 ag: activates human MrgX1 receptor signaling | B-score at 10 µM | MrgX1-HEK293 cells, Fluo-4 calcium fluorescence, agonist mode; stronger effect = higher value | 310,000 tested, 0.44% active | Q96LB2;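 active means calcium response B-score plate-corrected fluorescence ratio at least 3 library SD, with starting fluorescence B-score inside 5 SD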
Target sequence (Q96LB2 whole entry, looked up): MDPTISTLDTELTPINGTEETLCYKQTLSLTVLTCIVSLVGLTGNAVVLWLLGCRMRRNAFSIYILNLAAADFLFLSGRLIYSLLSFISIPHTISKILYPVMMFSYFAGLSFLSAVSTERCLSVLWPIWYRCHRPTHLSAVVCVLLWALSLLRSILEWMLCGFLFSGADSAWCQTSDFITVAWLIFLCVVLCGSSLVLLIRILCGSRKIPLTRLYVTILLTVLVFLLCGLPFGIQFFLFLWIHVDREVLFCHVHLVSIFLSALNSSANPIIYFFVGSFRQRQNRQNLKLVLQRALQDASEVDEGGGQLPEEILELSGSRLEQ
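Test system: HEK293 cells stably expressing human MrgX1 receptor; amount: 15,000 cells per well; doses: compound delivered in addition one of three; times: overnight plating before 1 h dye loading; detection: Fluo-4 NW calcium-flux fluorescence, kinetic read; read-out basis: B-scored fluorescence response ratio; controls: positive and negative controls per plate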
Kir21 inh: blocks the mouse Kir2.1 inward-rectifier potassium channel; B-score at 10 µM; P35561; AID 1672; 310,000 tested, 0.85% active; HEK293-Kir2.1, FluxOR thallium flux fluorescence; stronger effect = lower value;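 active means fluorescence ratio B-score at or below minus 3 SD of library scores, with starting-brightness B-score within 2 SD, cut at about -4.2 in these data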;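 further: channel flux triggered by added potassium and thallium sulfate stimulus; B-score of peak minus minimum fluorescence over baseline after thallium stimulus; more negative B-score means stronger Kir2.1 block with less thallium influx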
RGS4 act: potentiators or activators of RGS4. HEK293 M3R/inducible RGS4, carbachol calcium flux Fluo4; stronger effect = lower value. B-score at 10 µM. 310,000 tested, 0.92% active;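 active means B-score of the integrated calcium signal more than 4 SD below the library mean, with starting fluorescence not abnormally high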;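 further: negative B-score means reduced calcium response which marks RGS4 activation or potentiation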
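Material: Inducible-RGS4 HEK293 cells carrying M3 receptor; also added: carbachol at ECmax as muscarinic agonist stimulus; incubation: compound preincubation 20 min at room temperature before agonist; signal: Fluo4-AM (2 µM) calcium-flux fluorescence, kinetic read; measure: integrated calcium ratio converted to B score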
MrgX1 antagonist: blocks BAM8-22 activation of human MrgX1 receptor; Q96LB2; B-score at 10 µM; 310,000 tested, 1.3% active; MRGX1-HEK293 calcium flux, Fluo-4, BAM8-22 antagonism; stronger effect = lower value;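 active means calcium-response B-score plate-corrected more than 3 library SD below zero, starting fluorescence within 5 deviations, no agonist response on first addition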;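 further: peak minus trough fluorescence over baseline after final BAM8-22 challenge near maximal dose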
MrgX1 allo act: human MrgX1 positive allosteric modulation, primary screen. MrgX1-HEK293, Fluo-4 calcium flux, FDSS; stronger effect = higher value. B-score at 10 µM. 310,000 tested, 0.63% active;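 active means plate-corrected calcium response at least 3 library SD above typical, normal starting fluorescence, not activating the receptor alone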;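 further: compound read alongside a low EC10 to EC30 dose of BAM8-22 agonist; peak minus trough fluorescence over baseline measured at the second addition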
A number is an active result; . = inactive; / = not tested or not shown. Compounds with a hit are over-represented: about 4.1% of the library has one in this group of screens.

SMILES	RGS4 inh	MrgX1 ag	Kir21 inh	RGS4 act	MrgX1 antagonist	MrgX1 allo act
OCCNCc1cc(Br)ccc1OCc1ccc(Cl)cc1Cl	.	/	.	.	/	/
CSc1ccc(CN(C)C(=O)CSCC(=O)Nc2ccc(C)cc2)cc1	.	.	.	.	.	.
Cc1cccc2cc(C(c3nnnn3CC3CCCO3)N3CCc4ccccc4C3)c(=O)[nH]c12 (centres undefined)	/	.	/	/	-5.1	.
N=c1c2c(ncn1CCCO)Oc1ccc3ccccc3c1C2c1ccccc1 (centres undefined)	.	.	-4.24	.	.	.
Cc1cc(OCC(=O)N(Cc2ccco2)C2CCS(=O)(=O)C2)cc(C)c1Cl (centres undefined)	.	.	.	.	.	.
COc1cccc(C(=O)Nc2ccc(C(=O)c3ccncc3)cc2)c1	.	.	.	.	.	7.1
Cc1cc(C)c(C(=O)N2CCCC(CNS(=O)(=O)c3cccs3)C2)o1 (centres undefined)	.	.	.	.	.	.
CC(=O)c1ccc(S(=O)(=O)N2CCc3ccccc3C2)cc1	.	.	.	.	.	.
CC(C)c1ccc(S(=O)(=O)N2CCN(C(=O)CN3C(=O)NC4(CCCC4)C3=O)CC2)cc1	.	.	.	.	.	.
O=C(Oc1cccc2cccnc12)c1cccc([N+](=O)[O-])c1	.	.	.	.	.	.
Cc1ccnc2nc(C(=O)OCC(=O)NC(=O)NCc3ccco3)nn12	.	.	.	.	.	.
O=C(CN1C(=O)C2CCCCN2C(=O)c2ccccc21)N1CCCc2ccccc21 (centres undefined)	.	.	.	.	.	.
COc1cc2c(cc1OC)-c1cc(NC3CCCCCC3)nc(=O)n1CC2	.	.	.	.	-6.2	.
Cc1ccc(S(=O)(=O)Nc2ncnc3ccccc23)cc1	.	.	.	.	.	.
Cc1cc(C)c2oc(C(=O)Nc3nnc(C(C)C)s3)cc(=O)c2c1	.	.	.	.	.	.
c1ccc(C2=Nn3c(nnc3-c3n[nH]c4c3CCC4)SC2)cc1	.	.	.	.	.	.
NNC(=O)CNC(=O)c1cccc(Br)c1	.	.	.	.	.	6.5
Cc1cccn2c(=O)c(C=NCc3ccco3)c(Nc3ccc(SC(F)F)cc3)nc12	.	.	.	.	.	.
Cn1nccc1NC(=O)Nc1cccc(Br)c1	.	.	.	.	.	.
CCOC(=O)Nc1ccc(C)cc1Br	.	.	.	.	.	.
COC(=O)/C(=C/c1cn(C)c2ccccc12)[N+](=O)[O-]	12	/	-5.3	.	/	/
O=C(c1ccccc1SCc1ccccc1)N1CCCCCC1	.	.	-4.5	.	.	.
COc1ccc(OC)c(C2C(C(=O)c3ccc(C)o3)=C(O)C(=O)N2c2cc(C)on2)c1 (centres undefined)	.	.	.	.	.	.
COc1ccc(CCC(C)NCc2ccc(F)cc2)cc1 (centres undefined)	.	.	-6.1	.	.	.
COc1ccc2c(Cl)c(C(=O)N/N=C3\CCCC(=O)C3)sc2c1	.	.	.	.	-7.4	.
SMILES	RGS4 inh	MrgX1 ag	Kir21 inh	RGS4 act	MrgX1 antagonist	MrgX1 allo act
COc1ccc(C)cc1-n1nnnc1SCC(=O)Nc1cc(C)on1	.	.	.	.	.	.
COc1cccc(CN2C(=O)Nc3ccccc3C(=O)N2C(C)(C)C)c1	.	.	.	.	.	.
O=C(/C=C/c1ccco1)NC(=S)Nc1ccccn1	.	.	.	.	.	18
O=C(Nc1ccc2c(c1)OCO2)c1cccc(S(=O)(=O)N2CCCC2)c1	.	.	.	.	.	.
O=C(CCN1C(=O)c2ccccc2C1=O)Nc1cccc(O)c1	.	.	.	.	.	.
O=[N+]([O-])c1cccc(S(=O)(=O)N/N=C/c2ccc(O)cc2)c1	.	.	.	.	.	6.62
O=C(CCS(=O)(=O)c1ccccc1)Nc1nnc(C(F)(F)F)s1	.	.	.	.	.	.
CCCCCCCN1C(Nc2ccccc2)=NC[C@@H]1Cc1ccccc1	.	.	-5.6	.	.	.
O=C1/C(=C/c2ccccn2)COc2ccccc21	.	.	.	.	.	6.7
CCOC(=O)c1c(-c2ccccc2)c2cc(OC)ccc2n1CCCN(C)C	.	.	-7	.	.	.
CCOC(=O)C1=C(c2ccccc2)NC(=S)NC1c1ccc(C)c([N+](=O)[O-])c1 (centres undefined)	.	.	.	.	-4.89	.
COc1ccccc1OCC#CCNC1CCCCC1C (centres undefined)	.	.	-5.5	.	.	.
COc1ccc(CC(=O)Nc2cccc(-c3nnc(-c4ccc(C)cc4)o3)c2)cc1OC	.	.	.	-10.1	.	.
COc1ccc(C2C(C#N)=C(N)SC(N)=C2C#N)cc1OC	.	.	.	.	-4.6	.
CCn1cc(C(=O)NCc2ccco2)c(=O)c2cc(S(=O)(=O)N3CCCC3)ccc21	.	.	.	.	.	.
Cc1nn(-c2ccccc2)c(C)c1C(=O)OCC(=O)N1CCN(S(=O)(=O)c2ccccc2)CC1	.	.	.	.	.	.
CCOc1ccccc1NC(=O)C(C)SCc1ccccc1 (centres undefined)	.	.	.	.	.	.
CCN(CCNC(=O)C1CCN(S(=O)(=O)CC)CC1)c1ccccc1	.	.	.	.	.	.
CCC(NC(=S)NC1CCCCC1)c1ccc(C(C)C)cc1 (centres undefined)	.	.	.	-8.5	-5.3	.
O=C1NC(=S)S/C1=C1\Sc2ccccc2N1CCCS(=O)(=O)O	.	.	.	.	-4.76	.
CC(=O)Nc1ccc(NC(=S)Nc2ccc(Br)cc2)cc1	.	.	.	.	.	.
Cc1ncc(CO)c(/C=N/NC(=O)c2ccc(Br)cc2)c1O	8.4	.	.	.	.	.
COc1ccc(C(=O)C/C(=C\C(=O)c2ccc(C)cc2)c2ccccc2)cc1	.	.	.	-7.12	-5.56	.
Cc1ccc(N2C(=O)N(CC(=O)NCc3ccccc3Cl)C(=O)C2C)cc1 (centres undefined)	.	.	.	.	.	.
CCOC(=O)C(NC(=O)c1ccccc1)(OCc1ccccc1)C(F)(F)F (centres undefined)	.	.	.	.	.	.
Cc1cccc(-n2c(CNC(=O)c3ccc(S(=O)(=O)N(C)C)cc3)nnc2SCC(=O)Nc2ccc(F)cc2)c1	.	.	.	-8.1	.	.
O=C(c1cc(-c2ccc(Cl)cc2Cl)on1)N1CCCC1	.	.	.	.	.	.
CC[N+]1=C(C)C(C)(C)c2cc(C)ccc21	.	.	.	.	-4.76	.

Source: PubChem BioAssay
